Source: ChEMBL document CHEMBL1811804, “Benzyl derivatives with in vitro binding affinity for human opioid and cannabinoid receptors from the fungus Eurotium repens” (J Nat Prod, 2011)

Key:
Format in all cases: cell-based
Cannabinoid receptor 2 [1] = target: T1, Cannabinoid receptor 2 (Homo sapiens, UniProt P34972); assay: Binding affinity at human CB2 receptor expressed in CHO-K1 cells at 10 uM
Summary of the method: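 CHO-K1 cells stably transfected with full-length human CB1 or CB2 cDNA, cultured in DMEM/F-12 with 10% FBS and G418 or hygromycin B. Membranes (10 μg) incubated with test compound at 10 μM final and 0.6 nM [3H]CP-55,940 in 50 mM Tris pH 7.4, 154 mM NaCl, 20 mM Di-Na-EDTA, 0.02% BSA, 37 °C, 90 min. Filtration, scintillation counting; nonspecific binding (1 μM CP-55,940) subtracted; % displacement.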

Cannabinoid receptor 1 [2] = target: T2, Cannabinoid receptor 1 (Homo sapiens, UniProt P21554); assay: Binding affinity at human CB1 receptor expressed in CHO-K1 cells at 10 uM
[3] = target: T3, Delta-type opioid receptor (Homo sapiens, UniProt P41143); assay: Binding affinity at human delta opioid receptor expressed in CHO-K1 cells at 10 uM
Summary of the method: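 Opioid membrane binding with test compound at 10 μM final; radioligand and membrane amounts set from saturation experiments. Incubation 25 °C, 60 min, then rapid filtration through BSA-presoaked filters, buffer wash and scintillation counting.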

[4] = target: Kappa-type opioid receptor (Homo sapiens, UniProt P41145); assay: Displacement of [3H]nor-Binaltorphimine from human kappa opioid receptor expressed in CHO-K1 cells after 60 mins by scintillation counting
Summary of the method: (§1)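 Opioid receptor membranes incubated with radioligand (amounts set from saturation experiments) at 25 °C for 60 min, test compound at 300 μM to 1.7 nM in dose-response. Rapid filtration through BSA-presoaked filters, scintillation counting; nonspecific binding (10 μM DPDPE, nor-binaltorphimine or DAMGO) subtracted. IC50 = concentration for 50% inhibition of 3H-ligand binding.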

[5] = target: T3, Delta-type opioid receptor; assay: Displacement of [3H]DPDPE from human delta opioid receptor expressed in CHO-K1 cells after 60 mins by scintillation counting; summary of the method: as §1
Cannabinoid receptor 2 [6] = target: T1, Cannabinoid receptor 2; assay: Displacement of [3H]CP-55,940 from human CB2 receptor expressed in CHO-K1 cells after 90 mins by scintillation counting
Summary of the method: (§2)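 Membranes from CHO-K1 cells stably expressing human CB1 or CB2, 10 μg per well, with 0.6 nM [3H]CP-55,940 in 50 mM Tris pH 7.4, 154 mM NaCl, 20 mM Di-Na-EDTA, 0.02% BSA; 37 °C for 90 min. Dose-response from 300 μM to 1.7 nM.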

Cannabinoid receptor 1 [7] = target: T2, Cannabinoid receptor 1; assay: Displacement of [3H]CP-55,940 from human CB1 receptor expressed in CHO-K1 cells after 90 mins by scintillation counting; summary of the method: as §2
Mu-type opioid receptor = Mu-type opioid receptor (Homo sapiens, UniProt P35372); assay: Displacement of [3H]DAMGO from human mu opioid receptor expressed in CHO-K1 cells after 60 mins by scintillation counting; summary of the method: as §1
Sequence of Mu-type opioid receptor (P35372 whole entry): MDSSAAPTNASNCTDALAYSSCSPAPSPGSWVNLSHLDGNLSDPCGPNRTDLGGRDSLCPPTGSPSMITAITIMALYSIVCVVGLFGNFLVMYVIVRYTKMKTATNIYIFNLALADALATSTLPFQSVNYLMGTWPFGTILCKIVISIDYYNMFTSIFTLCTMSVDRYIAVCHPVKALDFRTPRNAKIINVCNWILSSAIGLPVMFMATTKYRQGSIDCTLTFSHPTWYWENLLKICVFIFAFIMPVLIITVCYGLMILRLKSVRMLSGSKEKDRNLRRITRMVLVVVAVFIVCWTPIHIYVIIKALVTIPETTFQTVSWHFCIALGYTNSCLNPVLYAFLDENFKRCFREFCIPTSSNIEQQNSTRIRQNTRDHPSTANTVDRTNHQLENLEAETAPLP

T3 sequence (P41143 whole entry): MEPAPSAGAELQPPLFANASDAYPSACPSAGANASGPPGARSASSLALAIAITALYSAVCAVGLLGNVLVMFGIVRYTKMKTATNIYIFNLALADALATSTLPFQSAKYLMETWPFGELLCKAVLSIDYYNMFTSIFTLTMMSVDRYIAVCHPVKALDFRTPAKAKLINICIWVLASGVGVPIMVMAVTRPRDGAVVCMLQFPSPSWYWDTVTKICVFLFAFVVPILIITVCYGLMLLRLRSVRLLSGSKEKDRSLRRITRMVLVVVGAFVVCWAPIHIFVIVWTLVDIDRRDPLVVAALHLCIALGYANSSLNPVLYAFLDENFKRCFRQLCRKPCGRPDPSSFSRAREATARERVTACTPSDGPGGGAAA
T1 sequence (P34972 whole entry): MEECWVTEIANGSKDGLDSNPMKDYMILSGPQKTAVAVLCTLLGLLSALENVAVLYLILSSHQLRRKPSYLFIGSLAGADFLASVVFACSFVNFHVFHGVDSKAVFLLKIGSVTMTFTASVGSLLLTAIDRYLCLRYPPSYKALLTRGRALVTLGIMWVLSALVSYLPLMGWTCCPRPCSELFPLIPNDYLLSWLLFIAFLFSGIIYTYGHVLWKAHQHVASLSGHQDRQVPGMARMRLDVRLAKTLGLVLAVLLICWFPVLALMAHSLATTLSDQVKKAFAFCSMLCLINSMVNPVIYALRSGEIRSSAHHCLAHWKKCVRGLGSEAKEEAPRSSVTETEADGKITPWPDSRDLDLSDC
T2 sequence (P21554 whole entry): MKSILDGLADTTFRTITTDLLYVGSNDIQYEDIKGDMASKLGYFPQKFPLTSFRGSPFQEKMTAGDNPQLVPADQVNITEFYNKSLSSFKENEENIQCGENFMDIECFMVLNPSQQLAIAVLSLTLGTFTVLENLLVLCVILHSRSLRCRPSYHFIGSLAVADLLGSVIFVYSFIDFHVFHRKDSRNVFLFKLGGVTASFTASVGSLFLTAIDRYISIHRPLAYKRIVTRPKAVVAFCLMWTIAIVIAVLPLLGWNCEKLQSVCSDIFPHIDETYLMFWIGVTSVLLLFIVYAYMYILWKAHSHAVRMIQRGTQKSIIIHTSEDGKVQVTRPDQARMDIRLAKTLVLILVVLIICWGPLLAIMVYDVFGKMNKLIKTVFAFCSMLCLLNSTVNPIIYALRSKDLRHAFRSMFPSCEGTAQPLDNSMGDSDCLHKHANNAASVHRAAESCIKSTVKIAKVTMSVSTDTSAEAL
Sequence of Kappa-type opioid receptor (P41145 whole entry): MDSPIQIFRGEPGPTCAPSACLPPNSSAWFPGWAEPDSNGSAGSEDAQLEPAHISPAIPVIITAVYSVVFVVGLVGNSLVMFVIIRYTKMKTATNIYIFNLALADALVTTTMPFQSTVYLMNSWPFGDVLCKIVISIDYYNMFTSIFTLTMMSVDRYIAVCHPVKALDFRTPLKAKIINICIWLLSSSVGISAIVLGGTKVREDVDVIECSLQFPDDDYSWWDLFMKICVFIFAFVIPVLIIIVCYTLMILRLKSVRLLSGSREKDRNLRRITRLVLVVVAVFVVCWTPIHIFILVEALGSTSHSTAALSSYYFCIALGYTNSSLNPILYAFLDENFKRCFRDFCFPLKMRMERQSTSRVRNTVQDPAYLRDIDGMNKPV

For `CCC/C=C/c1cc2c(C=O)c(O)c(CC=C(C)C)cc2o1`, the Activity (Cannabinoid receptor 2 [1]) was < 40%, the Activity (Cannabinoid receptor 1 [2]) was < 40% and the Activity [3] was < 40%.
For `C=CC(C)(C)c1[nH]c2c(CC=C(C)C)cc(CC=C(C)C)cc2c1C[C@@H]1NC(=O)[C@H](C)NC1=O`, the Activity (Cannabinoid receptor 2 [1]) was < 40%, the Activity (Cannabinoid receptor 1 [2]) was < 40% and the Activity [3] was < 40%.
In the case of `CCCCC/C=C/c1c(O)cc(CC=C(C)C)c2c1CC(O)O2` (stereo not given), the IC50 [4] is reported as 32.4 µM and the Activity [3] is reported as < 40%.
`CCCCCCCc1c(O)cc(CC=C(C)C)c(O)c1C=O` was tested, and the Activity (Cannabinoid receptor 2 [1]) was < 40%, the Activity (Cannabinoid receptor 1 [2]) was < 40% and the Activity [3] was 52.5%.
With `CCCCC/C=C/c1c(O)cc(CC=C(C)C)c(O)c1CO` the Activity (Cannabinoid receptor 2 [1]) was < 40%, the IC50 [5] was 5.4 µM and the Activity (Cannabinoid receptor 1 [2]) was < 40%. It also gave an Activity [3] of 62.2%.
In the case of `Cc1c(O)cc(O)c2c1COC2=O`, the Activity (Cannabinoid receptor 2 [1]) is reported as < 40%, the Activity (Cannabinoid receptor 1 [2]) is reported as < 40% and the Activity [3] is reported as < 40%.
With `CCC/C=C/C=C/c1c(O)cc(CC=C(C)C)c(O)c1C=O` the Activity (Cannabinoid receptor 2 [1]) was < 40%, the Activity (Cannabinoid receptor 1 [2]) was < 40% and the Activity [3] was < 40%.
With `C/C=C/C=C/C=C/c1c(O)cc(CC=C(C)C)c(O)c1C=O` [AUROGLAUCIN] the Activity (Cannabinoid receptor 2 [1]) was 43.1%, the IC50 (Cannabinoid receptor 2 [6]) was 19.9 µM and the Activity (Cannabinoid receptor 1 [2]) was 62.6%. The IC50 (Cannabinoid receptor 1 [7]) was 15.2 µM and the Activity [3] was < 40%.
`CCCCC/C=C/c1c(O)cc(CC=C(C)C)c(O)c1C=O` [TETRAHYDROAUROGLAUCIN] was tested, and the Activity (Cannabinoid receptor 2 [1]) was < 40%, the IC50 (Mu-type opioid receptor) was 7.2 µM and the Activity (Cannabinoid receptor 1 [2]) was < 40%. The Activity [3] was < 40%.
